Reference: ChEMBL document CHEMBL1125486, “Inhibitors of blood platelet cAMP phosphodiesterase. 3. 1,3-Dihydro-2H-imidazo[4,5-b]quinolin-2-one derivatives with enhanced aqueous solubility” (J Med Chem, 1992)
In brackets after ≈: the same amount, converted by molar mass.

Legend:
[1] = Aqueous solubility; format: physicochemical; conditions: water; read-out: S
In short: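 Water (0.5 mL) added to 10 mg compound at room temperature, diluted up to […] unless dissolution occurred.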

[2] = species: Homo sapiens; test: Inhibition of ADP-induced aggregation of human platelets; format: functional
[3] = target: T1, Phosphodiesterase 3 (Homo sapiens, UniProt Q14432+Q13370); test: Inhibition of human platelet c-AMP phosphodiesterase PDE 3
[4] = target: T1, Phosphodiesterase 3; test: Inhibition of human platelet cAMP Phosphodiesterase PDE 3
In short: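 Human platelet cAMP PDE enzyme preparation; IC50 read from plots of cAMP hydrolysis against compound concentration; mean of duplicate determinations; BMY 20844 positive control.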

[5] = species: Oryctolagus cuniculus; test: Inhibition of laser induced thrombus formation in microvasculature of rabbit ear chamber; format: functional, organism-based
In short: (§1)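 Conscious rabbits, laser-induced microvessel thrombosis, oral dosing; 10 trials 2 h post-dose compared with 10 predose trials in same rabbit; mean thrombus area, % inhibition; at least three rabbits per compound.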

[6] = tested on: Oryctolagus cuniculus; test: Inhibition of laser induced thrombus formation in microvasculature of rabbit ear chamber at a peroral dose of 0.1 mg/kg; format: functional; conditions: route oral; in short: as §1
[7] = Solubility in 0.25 N HCl solution; format: physicochemical; conditions: read-out: S
In short: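 Solubility tested as for water, 0.5 mL solvent on 10 mg solid at room temperature with up to […] dilution, but in 0.25 N HCl solution.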

[8] = species: Homo sapiens; test: Inhibition of ADP induced aggregation of human platelets after 15 min of incubation of the drug with PRP prior to the addition of ADP; format: functional; conditions: 0.25 h
[9] = tested on: Oryctolagus cuniculus; test: Inhibition of laser induced thrombus formation in microvasculature of rabbit ear chamber at a dose of 0.3 mg/kg; format: functional; in short: as §1
[10] = tested on: Oryctolagus cuniculus; test: Inhibition of laser induced thrombus formation in microvasculature of rabbit ear chamber at dose of 0.03 mg/kg; format: functional; in short: as §1

SMILES | solubility [1] | EC50 [2] | IC50 [3] | other results
Oc1nc2cc3cc(N4CCN(c5ccccc5)CC4)ccc3[nH]c-2n1 | < 10000 µg/mL | 8060 nM | 5000 nM | 
CCC(CC)CN1CCN(C(=O)CCCOc2ccc3[nH]c4nc(O)nc-4cc3c2)CC1 | > 10000 µg/mL | 430 nM | 1 nM | 
O=C(CCCOc1ccc2[nH]c3nc(O)nc-3cc2c1)N1CCN(Cc2cccc(C(F)(F)F)c2)CC1 | 2000 µg/mL (≈ 3.89 mM) | 920 nM | 9 nM | 
O=C(CCCOc1ccc2[nH]c3nc(O)nc-3cc2c1)N1CCN(CC(=O)N2CCCC2)CC1 | > 10000 µg/mL | > 56500 nM |  | IC50 [4]: 6 nM
O=C(CCCCOc1ccc2[nH]c3nc(O)nc-3cc2c1)N1CCN(CC2CCCCC2)CC1 | > 10000 µg/mL | 51 nM | 0.03 nM | IC50 [5]: 0.03 mg/kg; inhibition in vivo at 0.1 mg/kg [6]: > 50%
O=C1CN2Cc3cc(OCCCC(=O)N4CCN(CC5CCCCC5)CC4)ccc3N=C2N1 | > 5000 µg/mL | 7230 nM | 6 nM | 
O=C1CN2Cc3cc(OCCCC(=O)N4CCN(Cc5ccccc5)CC4)ccc3N=C2N1 | > 5000 µg/mL | 4150 nM | 8 nM | 
COc1ccc(CN2CCN(C(=O)CCCOc3ccc4[nH]c5nc(O)nc-5cc4c3)CC2)cc1 | > 10000 µg/mL | 520 nM | 3 nM | 
CN1CCCC1CCNC(=O)CCCOc1ccc2[nH]c3nc(O)nc-3cc2c1 (stereo unspecified) |  | 79800 nM | 20 nM | solubility [7]: > 10000 µg/mL
CC(C)(C)OC(=O)N1CCN(C(=O)CCCOc2ccc3[nH]c4nc(O)nc-4cc3c2)CC1 | < 10000 µg/mL | 270 nM | 0.3 nM | 
O=C(CCCOc1ccc2[nH]c3nc(O)nc-3cc2c1)NCCN1CCCCC1 | > 20000 µg/mL | 4500 nM | 4 nM | 
COc1ccc(C(=O)N2CCN(c3ccc4[nH]c5nc(O)nc-5cc4c3)CC2)cc1OC | < 10000 µg/mL | 37900 nM |  | 
O=C(CCCOc1ccc2[nH]c3nc(O)nc-3cc2c1)N1CCN(CCC2CCCCC2)CC1 | < 10000 µg/mL | 54 nM | 0.2 nM | 
Oc1nc2cc3cc(N4CCOCC4)ccc3[nH]c-2n1 | < 10000 µg/mL | 250 nM | 20 nM | 
Oc1nc2cc3cc(N4CCCC4)ccc3[nH]c-2n1 | < 10000 µg/mL | 2030 nM |  | 
O=C(CCCOc1ccc2[nH]c3nc(O)nc-3cc2c1)N1CCN(c2ncccn2)CC1 | > 10000 µg/mL | 1220 nM | 7 nM | 
O=C(CCCOc1ccc2[nH]c3nc(O)nc-3cc2c1)N1CCN(CC2CCCCO2)CC1 (stereo unspecified) | > 10000 µg/mL | 2020 nM | 0.7 nM | 
CCCC(CCC)CN1CCN(C(=O)CCCOc2ccc3[nH]c4nc(O)nc-4cc3c2)CC1 | < 10000 µg/mL | 680 nM | 0.4 nM | 
O=C(CCCOc1ccc2[nH]c3nc(O)nc-3cc2c1)N1CCN(Cc2ccsc2)CC1 | > 10000 µg/mL | 380 nM | 0.7 nM | 
O=C(CCCOc1ccc2[nH]c3nc(O)nc-3cc2c1)N1CCN(Cc2ccc(Cl)cc2)CC1 | < 10000 µg/mL | 170 nM | 2 nM | 
O=C(CCCOc1ccc2[nH]c3nc(O)nc-3cc2c1)NC1CCN(Cc2ccccc2)CC1 | > 20000 µg/mL | 3700 nM | 0.7 nM | 
O=C(CCCOc1ccc2[nH]c3nc(O)nc-3cc2c1)N1CCN(CC2CCCCC2)CC1 | > 10000 µg/mL | 510 nM | 0.4 nM | IC50 [8]: 100 nM
O=C(CCCOc1ccc2[nH]c3nc(O)nc-3cc2c1)N1CCN(Cc2ccccc2)CC1 | > 10000 µg/mL |  | 0.7 nM | inhibition in vivo at 0.3 mg/kg [9]: 64%; inhibition in vivo at 0.1 mg/kg [6]: 50%; inhibition in vivo at 0.03 mg/kg [10]: 41%
O=C(O)C1CCN(c2ccc3[nH]c4nc(O)nc-4cc3c2)CC1 | < 10000 µg/mL | 30200 nM | 20 nM | 
O=C(CCCCOc1ccc2[nH]c3nc(O)nc-3cc2c1)N1CCN(Cc2ccccc2)CC1 | > 10000 µg/mL | 47 nM | 0.08 nM | 
Cn1c(O)nc2nc3ccc(OCCCC(=O)N4CCN(CC5CCCCC5)CC4)cc3cc21 | > 10000 µg/mL | > 58100 nM | 80 nM | 
COC(=O)C1CCN(c2ccc3[nH]c4nc(O)nc-4cc3c2)CC1 | < 10000 µg/mL | 280 nM |  | 
CCOC(=O)N1CCN(c2ccc3[nH]c4nc(O)nc-4cc3c2)CC1 | < 10000 µg/mL | 3520 nM | 700 nM | 
